Reference: the RNAGym collection of RNA variant scans (doi:10.1002/anie.201605470)

B1: Osa-1-4 twister ribozyme (parent)
chain: CCGCCUAACACUGCCAAUGCCGGUCCCAAGCCCGGAUAAAAGUGGAGGGGGCGG

Variants of: B1
Test: self-cleavage, relative activity (ratio to wild type); higher = more cleavage; co-transcriptional
Method in brief: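 In vitro transcription at 37 °C for 2 h allowed the twister ribozyme to cleave itself as it was made. Its 54-nucleotide Oryza sativa template had been synthesised with 97 % wild-type base and 1 % of each other base at the 48 positions downstream of the cleavage site. A template-switching oligonucleotide was used for reverse transcription, followed by PCR amplification and deep sequencing. Whether reads carried upstream sequence set the cleavage status, and relative activity is the fraction cleaved normalised to wild type.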

self-cleavage, 0.04:
CCGCCUAACUCUGCCAAUGCCGGUCCCAAGCCCGGAUAAAAAUGGAGGGGGCGG [A10U G42A]
CCGCCUAACUCUGCCAAUGCCGGUCCCAAGCCCGGAUAAAACUGGAGGGGGCGG [A10U G42C]
CCGCCUAACUCUGCCAAUGCCGGUCCCAAGCCUGGAUAAAAGUGGAGGGGGCGG [A10U C33U]
CCGCCUAACUCUGCCAAUGCCGGUCCCAAGCCCGGAUAAAAGUGGAGGGGGAGG [A10U C52A]
CCGCCUAACUCUGCCAAUGCCGGUCUCAAGCCCGGAUAAAAGUGGAGGGGGCGG [A10U C26U]
CCGCCUAACUCUGUCAAUGCCGGUCCCAAGCCCGGAUAAAAGUGGAGGGGGCGG [A10U C14U]
CCGCCUAACUCUGCCAAUGCCGGUCCCAAGCCCGGAUAAAAGUGGAGGGGGCGC [A10U G54C]
CCGCCUAACUCUGCCAAUGCCGGUCCCAAGCCCGUAUAAAAGUGGAGGGGGCGG [A10U G35U]
CCGCCUAACUCUGCCAAUGCCGGUCCCAAGCCCGGAUAAAAGUGGAGGAGGCGG [A10U G49A]
CCGCCUAACUCUGCCAAUGCCGGUCCCAAGCCCGGAUAAAAGUGGAGGGUGCGG [A10U G50U]
CCGCCUAACUCUGCCAAUGCCGGUCCCAAGCGCGGAUAAAAGUGGAGGGGGCGG [A10U C32G]
CCGCCUAACUCUGCCAAUGCCGGUCCCAAGCCCGGAUAAAAGUGGAGGGGACGG [A10U G51A]

self-cleavage, 0.07:
CCGCCUAACUCUGCCAAUGCUGGUCCCAAGCCCGGAUAAAAGUGGAGGGGGCGG [A10U C21U]
CCGCCUAACUCUGCCAAUGCCGGUCCCAAGCCCGGAUAAAAGUGGAGGGGGGGG [A10U C52G]
CCGCCUAACUCUGCCAAGGCCGGUCCCAAGCCCGGAUAAAAGUGGAGGGGGCGG [A10U U18G]

self-cleavage, 0.06:
CCGCCUAACUCUGCCAAUGCCGGUCCCAAGCCCGGAUAAAAGUGGAGGGGGCGA [A10U G54A]
CCGCCUAACUCUGCCAAUGCCGGUCCCAAGCCCGAAUAAAAGUGGAGGGGGCGG [A10U G35A]

self-cleavage, 0.05:
CCGCCUAACUCUGCCAAUGCCGGUCCCAAGCCCGGAUAAAAGUGGAGGGGGUGG [A10U C52U]
CCGCCUAACUCUGCCAAUGCCGGUCGCAAGCCCGGAUAAAAGUGGAGGGGGCGG [A10U C26G]
CCGCCUAACUCUGCCAAUGCCAGUCCCAAGCCCGGAUAAAAGUGGAGGGGGCGG [A10U G22A]
CCGCCUAACUCUGCCAAUGCCGGUCCCAAGUCCGGAUAAAAGUGGAGGGGGCGG [A10U C31U]
CCGCCUAACUCUGCCAAUGCCGGUCCCAAGCCCGGAUAAAAGUGGAGGGAGCGG [A10U G50A]
CCGCCUAACUCUGCCAACGCCGGUCCCAAGCCCGGAUAAAAGUGGAGGGGGCGG [A10U U18C]

self-cleavage, 0:
CCGCCUAACUCUGCCAAUGCCGGUCCCAAGACCGGAUAAAAGUGGAGGGGGCGG [A10U C31A]

self-cleavage, 0.09:
CCGCCUAACUCUGCCAAUGCCGGUCCCAAGCCCGGAUAAAAGUCGAGGGGGCGG [A10U G44C]

self-cleavage, 0.02:
CCGCCUAACUCUGCCAAUGCCGGUCCCAAGCCCGGAUAAAAUUGGAGGGGGCGG [A10U G42U]
CCGCCUAACUCUGCCAAUGCCGGUCCCAAGCCAGGAUAAAAGUGGAGGGGGCGG [A10U C33A]
CCGCCUAACUCUGCCAAUGCGGGUCCCAAGCCCGGAUAAAAGUGGAGGGGGCGG [A10U C21G]
CCGCCUAACUCUGCCAAUGCCCGUCCCAAGCCCGGAUAAAAGUGGAGGGGGCGG [A10U G22C]
CCGCCUAACUCUGCCAAUGCCGGUCCCAAGCCCGGAUAAAAGUGGAGGUGGCGG [A10U G49U]
CCGCCUAACUCUGCCAAUGCCGGUCCCAAGCUCGGAUAAAAGUGGAGGGGGCGG [A10U C32U]
CCGCCUAACUCUGCCAAUGCCGGUCCCAAGCCCGGAUAAAAGUGGAGGGGCCGG [A10U G51C]

self-cleavage, 0.21:
CCGCCUAACUCUGCCAAUGCCGGUCCCAAGCCCGGAUAAAAGUGGAGGGGGCGU [A10U G54U]

self-cleavage, 0.08:
CCGCCUAACUCUGCCAAUGCCGGUCCCAAGCCCGGAUAAAAGUUGAGGGGGCGG [A10U G44U]

self-cleavage, 0.03:
CCGCCUAACUCUGCCAAUGCAGGUCCCAAGCCCGGAUAAAAGUGGAGGGGGCGG [A10U C21A]
CCGCCUAACUCUGCCAAUGCCUGUCCCAAGCCCGGAUAAAAGUGGAGGGGGCGG [A10U G22U]
CCGCCUAACUCUGCCAAUGCCGGUCCCAAGCCCGCAUAAAAGUGGAGGGGGCGG [A10U G35C]
CCGCCUAACUCUGCCAAUGCCGGUCCCAAGGCCGGAUAAAAGUGGAGGGGGCGG [A10U C31G]
CCGCCUAACUCUGCCAAUGCCGGUCCCAAGCCCGGAUAAAAGUGGAGGGCGCGG [A10U G50C]
CCGCCUAACUCUGCCAAUGCCGGUCCCAAGCCCGGAUAAAAGUAGAGGGGGCGG [A10U G44A]
CCGCCUAACUCUGCCAAAGCCGGUCCCAAGCCCGGAUAAAAGUGGAGGGGGCGG [A10U U18A]
CCGCCUAACUCUGCCAAUGCCGGUCCCAAGCCCGGAUAAAAGUGGAGGGGUCGG [A10U G51U]

self-cleavage, 0.01:
CCGCCUAACUCUGCCAAUGCCGGUCCCAACCCCGGAUAAAAGUGGAGGGGGCGG [A10U G30C]
CCGCCUAACUCUGCCAAUGCCGGUCCCAAACCCGGAUAAAAGUGGAGGGGGCGG [A10U G30A]
CCGCCUAACUCUGCCAAUGCCGGUCCCAAUCCCGGAUAAAAGUGGAGGGGGCGG [A10U G30U]
CCGCCUAACUCUGCCAAUGCCGGUCCCAAGCCGGGAUAAAAGUGGAGGGGGCGG [A10U C33G]
CCGCCUAACUCUGCCAAUGCCGGUCACAAGCCCGGAUAAAAGUGGAGGGGGCGG [A10U C26A]
CCGCCUAACUCUGCCAAUGCCGGUCCCAAGCCCGGAUAAAAGUGGAGGCGGCGG [A10U G49C]
CCGCCUAACUCUGCCAAUGCCGGUCCCAAGCACGGAUAAAAGUGGAGGGGGCGG [A10U C32A]
